From PubChem
Rows were chosen to be rich in hits. Some 2% of all compounds tested hit in one or more screens of this group.
PP5 primary – PP5 (human) phosphatase inhibition. purified PP5c, OMFP substrate fluorescence. AID 1987. inhibition, % at 6.7 µM. P53041. 320,000 tested, 0.18% active;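 active means inhibition above the campaign's mean inhibition across all tested compounds plus 3 SD, cut at about 9.5% in these data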
PAD4 FP inh – PAD4 (human) enzyme inhibition | Q9UM07 | recombinant PAD4, RCA probe fluorescence polarization | inhibition, % at 6.36 µM | 330,000 tested, 0.41% active | AID 485272;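 active means percent inhibition above a cutoff equal to the mean of all tested compounds plus 3 SD, cut at about 15% in these data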
Fh CTSL1 inh – cathepsin L1 inhibition, PFM18AAP counter-screen | recombinant F. hepatica cathepsin L1, Z-Leu-Arg-MCA fluorescence | inhibition, % at 5.96 µM | 300,000 tested, 0.49% active | AID 1906;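 active means inhibition above the mean of all tested compounds plus 3 SD, set per screening campaign, cut at about 17% in these data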
Apaf-1 inh – inhibitors of human Apaf-1 apoptosome. O14727. reconstituted apoptosome caspase-3 activity, DEVD-Rh110 fluorescence. inhibition, % at 20 µM. 330,000 tested, 0.71% active. AID 489030; active means inhibition of at least 40% at 20 µM
Target sequence (O14727 whole entry, looked up): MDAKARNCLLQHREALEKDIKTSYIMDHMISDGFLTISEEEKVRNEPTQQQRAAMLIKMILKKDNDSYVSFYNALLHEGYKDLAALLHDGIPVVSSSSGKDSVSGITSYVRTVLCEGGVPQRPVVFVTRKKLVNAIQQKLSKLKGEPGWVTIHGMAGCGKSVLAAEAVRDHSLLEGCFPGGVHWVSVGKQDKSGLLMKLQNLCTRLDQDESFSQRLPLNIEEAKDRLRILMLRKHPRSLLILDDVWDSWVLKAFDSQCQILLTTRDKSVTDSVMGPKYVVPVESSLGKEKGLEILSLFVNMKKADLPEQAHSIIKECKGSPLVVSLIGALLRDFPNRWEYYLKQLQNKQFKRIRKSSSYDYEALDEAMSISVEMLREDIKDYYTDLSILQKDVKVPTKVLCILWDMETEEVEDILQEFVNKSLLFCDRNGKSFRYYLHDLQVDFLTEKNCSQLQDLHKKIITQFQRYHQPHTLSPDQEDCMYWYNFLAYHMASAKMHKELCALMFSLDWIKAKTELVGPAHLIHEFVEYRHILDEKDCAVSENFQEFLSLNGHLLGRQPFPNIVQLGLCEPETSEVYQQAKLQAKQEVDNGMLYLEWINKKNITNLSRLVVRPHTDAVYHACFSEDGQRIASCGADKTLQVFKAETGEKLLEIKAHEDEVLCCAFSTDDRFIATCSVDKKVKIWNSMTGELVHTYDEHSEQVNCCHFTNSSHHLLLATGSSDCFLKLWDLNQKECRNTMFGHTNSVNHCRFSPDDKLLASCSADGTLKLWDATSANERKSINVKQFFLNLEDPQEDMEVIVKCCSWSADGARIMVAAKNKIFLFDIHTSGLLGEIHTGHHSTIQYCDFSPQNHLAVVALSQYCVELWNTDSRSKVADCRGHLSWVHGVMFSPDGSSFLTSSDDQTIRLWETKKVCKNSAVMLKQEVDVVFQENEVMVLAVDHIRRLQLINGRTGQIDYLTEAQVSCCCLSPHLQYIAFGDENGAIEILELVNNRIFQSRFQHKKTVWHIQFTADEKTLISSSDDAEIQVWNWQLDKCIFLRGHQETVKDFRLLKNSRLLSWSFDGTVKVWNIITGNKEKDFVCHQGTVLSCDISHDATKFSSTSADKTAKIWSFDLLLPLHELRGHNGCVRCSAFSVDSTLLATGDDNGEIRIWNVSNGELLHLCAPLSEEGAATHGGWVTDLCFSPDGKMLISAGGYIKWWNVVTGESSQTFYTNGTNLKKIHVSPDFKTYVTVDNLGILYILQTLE
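Medium: Hepes buffer, pH 7.5 / System: biochemical Apaf-1 apoptosome reconstitution / Measured by: Rh110 fluorescence, excitation 480 nm, emission 540 nm / Times: compound with Apaf-1, dATP, procaspase-3 30 min, then 50 min reaction, room temperature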
UCH37 DUB inh – human UCH37 deubiquitinating enzyme inhibition; Q9Y5K5; purified proteasome/UCH37, Ub-AMC cleavage fluorescence; inhibition, % (no concentration beside the values); 330,000 tested, 0.33% active;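 active means mean inhibition over replicate wells above about 20%, limit read from the data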
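Test system – human UCH37 enzyme supplied as purified proteasome complex · Incubation – 30 min preincubation with enzyme, 25 min cleavage at room temperature · Detection – AMC fluorescence from Ub-AMC cleavage, excitation 355 nm, emission 460 nm · Benchmarks – no-proteasome wells (full inhibition) and compound-free wells (no inhibition)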
GSTO1 inh – GSTO1 inhibition, counter-screen for RBBP9 inhibitors; P78417; recombinant GSTO1, activity-based probe fluorescence polarization; inhibition, % at 5.96 µM; 300,000 tested, 1.1% active; AID 1974;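 active means inhibition above the campaign mean inhibition plus 3 SD, cut at about 35% in these data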
Numbers stand for hits; . = inactive; / = no result given.

SMILES	PP5 primary	PAD4 FP inh	Fh CTSL1 inh	Apaf-1 inh	UCH37 DUB inh	GSTO1 inh
CCOC(=O)c1[nH]c2ccc(Br)cc2c1NC(=O)CCN1CCCC(C)C1 (configuration not stated)	.	.	.	97.3	/	.
Cc1cccc2cc(-c3nc4c(C)cccn4c3NCc3ccco3)c(=O)[nH]c12	.	.	.	.	24.7	.
O=C(NNc1c2ccccc2nc2ccccc12)c1ccccc1Cl	.	.	18	.	.	.
O=C(Oc1ccc(C=Nn2cnnc2)cc1)c1cccc([N+](=O)[O-])c1	/	/	/	/	.	/
COc1ccc(-c2nc(CCl)cs2)cc1OC	.	.	.	.	.	.
O=C(O)C1C2CCC(O2)C1C(=O)Nc1ccc(Cl)cc1F (configuration not stated)	69.2	.	.	.	/	.
COc1ccc2c(c1)CCc1sc(NC(=O)c3ccc(C)cc3)nc1-2	.	.	.	.	.	.
Nc1nonc1-n1nnc(C(=O)NN=Cc2cccc(Cl)c2)c1CSc1ccccc1	/	/	/	/	.	/
O=C(/C=C/c1ccc(O)c(O)c1)OCCc1ccccc1	.	.	.	.	.	.
COc1cc(OC)cc(C(=O)N[C@H](C(=O)OCC(=O)c2ccc(F)cc2)C(C)C)c1	.	.	17.6	.	.	.
Cc1ccccc1-c1n[nH]c(=S)n1N=Cc1c(C)nn(-c2ccccc2)c1C	/	/	/	/	.	/
CC(=NNC(=O)c1ccco1)c1cc2ccccc2o1	/	/	/	/	.	/
O=c1cc(Br)c(O)c(Br)cc1Br	/	/	/	/	.	/
O=C1CCCC(O)=C1N=Nc1ccc(C(=O)O)cc1	.	.	.	.	.	.
O=C(O)c1cc(N/N=C/C(Cl)=C/c2ccccc2)ccc1Cl	.	.	.	.	/	40.1
O=C(c1cccnc1)N1N=C(C2CC2)CC1(O)C(F)(F)F (configuration not stated)	.	.	.	.	.	.
Cc1nc(N2CCN(c3ccccn3)CC2)c2c(C)c(C(=O)Nc3c(C)cc(Br)cc3C)sc2n1	.	.	18.5	.	.	.
CCOC(=O)c1[nH]c2ccc(Br)cc2c1NC(=O)CCN1CCC(C)CC1	.	.	.	.	.	.
Cc1cc(C(=O)c2cnc(N=CN(C)C)s2)cc(C)c1O	/	/	/	/	.	/
CN(C)c1cc(Nc2ccc(O)cc2)c([N+](=O)[O-])c2nonc12	.	.	.	.	.	.
ClCc1csc(-c2ccccc2Cl)n1	.	.	.	.	.	94
CC(=NNC(N)=S)C1(C)CCCCC1	/	/	/	/	.	/
COc1ccc(N2CSC3=C(C#N)C(c4cc(OC)c(OC)cc4OC)CC(=O)N3C2)c(OC)c1 (configuration not stated)	.	.	.	.	.	39
COc1ccccc1N1CCN(N=Cc2cc(OC)c(OC(C)=O)c(OC)c2)CC1	/	/	/	/	.	/
CCC(=O)N(C)CCc1cc2c(c(OC)c1C=NNc1ccc(C(=O)O)cc1)OCO2	/	/	/	/	.	/
SMILES	PP5 primary	PAD4 FP inh	Fh CTSL1 inh	Apaf-1 inh	UCH37 DUB inh	GSTO1 inh
O=C(O)C1C2CCC(O2)C1C(=O)NCc1ccc(Cl)cc1 (configuration not stated)	48.5	.	.	.	.	.
CC(=O)NN1C(=O)/C(=C\c2ccccc2)SC1=S	.	.	.	.	/	.
CCOc1ccc(S(=O)(=O)Nc2cc(SCC(=O)O)c(O)c3ccccc23)cc1	/	/	/	/	.	/
Cc1cccc2cc(C(c3nnnn3CC3CCCO3)N3CCc4ccccc4C3)c(=O)[nH]c12 (configuration not stated)	.	.	.	79	.	.
C=C(C)CNC(=S)NN=C(C)c1ccc(OC)cc1	/	/	/	/	.	/
CN(C)C(CNC(=O)c1ccc([N+](=O)[O-])cc1Cl)c1ccco1 (configuration not stated)	.	.	18.6	.	.	.
Cc1ccc(-n2nc(C)c3c2OC(N)=C(C#N)C3c2ccncc2)cc1 (configuration not stated)	.	.	.	.	.	.
O=C(O)c1c2c(nc3ccc(S(=O)(=O)N4CCC(C(=O)NCc5ccc(Cl)cc5)CC4)cc13)CCCC2	.	.	20	.	.	.
Cc1ccc(C)c(OCC(=O)NN=Cc2cccn2C)c1	/	/	/	/	.	/
CCN1CCN(Cc2ccc(NC(=O)c3ccc(C)c(NC(=O)c4ccno4)c3)cc2C(F)(F)F)CC1	.	.	.	.	.	.
O=C(NN=Cc1ccco1)c1ccccc1OCc1ccccc1Cl	/	/	/	/	.	/
O=C1CCCC2=C1C(c1ccc(O)c(O)c1)Nc1ccc3ncccc3c12 (configuration not stated)	.	.	.	.	.	77.6
C=CCc1cccc(C=NNC(=O)c2ccc3nc[nH]c3c2)c1O	/	/	/	/	.	/
O=C(NC(=S)Nc1ccccc1N1CCCC1)c1ccco1	.	.	21	.	/	.
CCCc1ccc2oc(C(=O)NCCc3cnn(C)c3)c(C)c2c1	.	.	.	.	.	.
Cc1ccc(-n2nc(C)c3c2OC(N)=C(C#N)C3c2ccccc2F)cc1 (configuration not stated)	.	.	.	.	.	.
O=C(O)/C=C/S(=O)(=O)c1ccc2ccccc2c1	.	.	53.9	.	.	.
C/C(=N\NC(=O)c1ccncc1)C12CC3CC(CC(C3)C1)C2	.	.	.	.	/	.
N#CC(=NNc1ccc([N+](=O)[O-])cc1)C(=N)N1CCCCC1	/	/	/	/	23	/
Cc1ccc(S(=O)(=O)Nc2c(Cl)c(Cl)c(O)c3ccccc23)cc1	.	.	.	.	/	76.5
CN(C)c1ccc([N+](=O)[O-])cc1C(=O)NCC(c1ccco1)N(C)C (configuration not stated)	.	.	.	.	.	.
C/C(C=NNC(=O)Cn1nccc1C)=C\c1ccc(C(C)C)cc1	/	/	/	/	.	/
CC(C(=O)NN)n1nnc(N2CCOCC2)n1 (configuration not stated)	.	.	.	.	.	.
CC(=NNC(=O)C1COc2ccccc2O1)c1cccs1 (configuration not stated)	/	/	/	/	.	/
O=C1/C(=C\c2ccc(O)cc2)SC(=S)N1N=Cc1ccc(O)cc1	/	/	/	/	.	/
SMILES	PP5 primary	PAD4 FP inh	Fh CTSL1 inh	Apaf-1 inh	UCH37 DUB inh	GSTO1 inh
CCOC(=O)N1[C@@H]2C=C(C)[C@@H]2[C@@H]2[C@@H](C)C(=O)N21	.	.	18	.	.	.
O=C(NN=Cc1coc2ccccc2c1=O)c1cn(-c2ccccc2)nc1-c1ccc(F)cc1	/	/	/	/	.	/
COc1ccccc1N1CCN(/N=C/c2ccc(O)c(O)c2)CC1	.	.	.	.	/	51.5
CC(=O)Nc1ccc(NC(=O)Cn2nc(C(=O)Nc3ccc(C)cc3)ccc2=O)cc1	.	.	46.9	.	.	.
Cc1ccc(C(=O)Oc2oc(-c3ccco3)nc2C=Nc2ccc(Cl)cc2)cc1	.	.	21.4	.	.	.
COc1ccccc1/C=C/C=NNC(=O)c1ccc2nc[nH]c2c1	/	/	/	/	.	/
CC(C)(C)c1cc[n+](-c2[nH]c(=O)sc2C=N/N=C(\[O-])c2ccccc2)cc1	/	/	/	/	21	/
